Test results: ChEMBL document CHEMBL1126019, “Synthesis, stability, and biological evaluation of water-soluble prodrugs of a new echinocandin lipopeptide. Discovery of a potential clinical agent for the treatment of systemic candidiasis and Pneumocystis carinii pneumonia (PCP)” (J Med Chem, 1992)
Numbered stars: 1 amine (or outer) side, 2 acyl side, 3 side chain; on linkers, the order of the positions; unused ones are H or OH. Bridge positions count the residues as written; N and C are the ends. Square brackets hold non-standard residues; d marks the D form. Peptide text beside a SMILES is read from it. * marks the point of attachment. Orn(4R-OH,5R-OH) = O=C([C@H](C[C@@H](O)[C@@H](O)N[*:3])N[*:1])[*:2]; hTyr(3S-OH,4S-OH) = N[C@H](C(=O)O)[C@H](O)[C@@H](O)c1ccc(O)cc1; Pro(3S-OH,4S-Me) = C[C@H]1CN[C@H](C(=O)O)[C@H]1O; Benzoyl(4-octyloxy) = CCCCCCCCOc1ccc(C(=O)*)cc1; Hyp = O=C(O)[C@@H]1C[C@@H](O)CN1

Key:
Rattus norvegicus = species: Rattus norvegicus; experiment: Minimum effect dose required to reduce the number of alveolor cyst load in rat Pneumocystis carinii pneumonia assay; assay type: functional
Method in brief: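 Immunosuppressed Sprague-Dawley rats with confirmed infection (5 per dose level) were dosed subcutaneously, 0.15 and 0.60 mg/kg twice daily for 4 days. On day 5, lungs were homogenized and cysts counted microscopically in a known amount of homogenate. MED90 is the dose giving ≥90% cyst reduction versus vehicle sham controls.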

Mus musculus = species: Mus musculus; experiment: Minimum effect dose required to reduce the number of colony forming units in per gram kidney of mice after being challenged, by tail vein injection, with 5 X l0e4 cells of Candida albicans (MY 1055); assay type: functional
Method in brief: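 DBA/2 mice (5 per dose level) were infected intravenously and dosed ip with vehicle sham or 1.5, 3.0 or 6.0 mg/kg twice daily for 4 days. On day 7 post-infection, kidneys were cultured on SDA (35 °C, 24 h) and CFU/g counted. MED99 is the dose giving ≥99% CFU/g reduction versus vehicle sham.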

Fungi [1] = experiment: (§1) Minimum fungicidal concentration against Candida tropicalis MY 1012; assay type: functional, organism-based
Method in brief: (§2)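 Clinical isolates in yeast nitrogen base with 1% dextrose, inoculated with about 5×10^3 CFU per well. Drug was tested by 2-fold serial dilution from 128 to 0.06 µg/mL, with growth for 24 h at 35 °C. 1.5-µL aliquots were then spotted onto Sabouraud dextrose agar and incubated at 35 °C for 24 h. MFC was the lowest concentration giving fewer than five colonies per spot. Duplicate determinations.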

Fungi [2] = experiment: Minimum fungicidal concentration against Candida pseudotropicalis MY 1100; assay type: functional, organism-based
Method in brief: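 Clinical isolates were inoculated at about 5×10^3 CFU into yeast nitrogen base with 1% dextrose, with drug in 2-fold dilutions from 128 to 0.06 µg/mL, and grown 24 h at 35 °C. Then 1.5 µL aliquots were spotted on Sabouraud dextrose agar and held 24 h at 35 °C. MFC is the lowest concentration giving fewer than five colonies per spot, from duplicate determinations.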

Fungi [3] = experiment: (§3) Minimum fungicidal concentration against Candida albicans MY 1055; assay type: functional, organism-based; method in brief: as §2
Homo sapiens = species: Homo sapiens; experiment: Hemolytic potential was determined as the minimum lytic concentration against human red blood cells; assay type: functional, cell-based
Method in brief: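 Compounds were serially diluted in water containing 10% DMSO and added to whole human blood, then incubated 2 h at 37 °C. Red cell lysis was scored visually, and the lowest lytic concentration was recorded.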

[4] = Inhibitory activity against glucan synthesis; assay type: functional
Fungi [5] = experiment: (§4) Minimum fungicidal concentration against Candida albicans MY 1028; assay type: functional, organism-based; method in brief: as §2
Fungi [6] = experiment: (§5) Minimum fungicidal concentration against Candida parapsilosis MY 1010; assay type: functional, organism-based; method in brief: as §2
Candida parapsilosis = experiment: as §5; assay type: functional, organism-based; method in brief: as §2
Candida tropicalis = experiment: as §1; assay type: functional, organism-based; method in brief: as §2
Candida albicans [7] = experiment: as §3; assay type: functional, organism-based; method in brief: as §2
Candida albicans [8] = experiment: as §4; assay type: functional, organism-based; method in brief: as §2

| Compound | MED90 (Rattus norvegicus) [mg/kg] | MED99 (Mus musculus) [mg/kg] | Concentration (Fungi [1]) [µg/mL] | Concentration (Fungi [2]) [µg/mL] | Concentration (Fungi [3]) [µg/mL] | Concentration (Homo sapiens) [µg/mL] | IC50 [4] [nM] | Concentration (Fungi [5]) [µg/mL] | other results |
| --- | --- | --- | --- | --- | --- | --- | --- | --- | --- |
| CCC(C)CC(C)CCCCCCCCC(=O)N[C@H]1C[C@@H](O)[C@@H](O)NC(=O)[C@@H]2[C@@H](O)CCN2C(=O)[C@H]([C@@H](O)CC(N)=O)NC(=O)[C@H]([C@H](O)[C@@H](O)c2ccc(OC(=O)OCCN(C)C)cc2)NC(=O)[C@@H]2C[C@@H](O)CN2C(=O)[C@H]([C@@H](C)O)NC1=O.O=C(O)C(F)(F)F (some centres not stated) | 0.6 | 6 |  |  |  |  |  |  |  |
| CCC(C)CC(C)CCCCCCCCC(=O)N[C@H]1C[C@@H](O)[C@@H](O)NC(=O)[C@@H]2[C@@H](O)CCN2C(=O)[C@H]([C@@H](O)CC(N)=O)NC(=O)[C@H]([C@H](O)[C@@H](O)c2ccc(OC(=O)CN)cc2)NC(=O)[C@@H]2C[C@@H](O)CN2C(=O)[C@H]([C@H](C)O)NC1=O (some centres not stated) |  |  | < 0.06 | 2 | 0.5 | 100 | 50 | 1 |  |
| CCC(C)CC(C)CCCCCCCCC(=O)N[C@H]1C[C@@H](O)[C@@H](O)NC(=O)[C@@H]2[C@@H](O)CCN2C(=O)[C@H]([C@@H](O)CC(N)=O)NC(=O)[C@H]([C@H](O)[C@@H](O)c2ccc(O)cc2)NC(=O)[C@@H]2C[C@@H](O)CN2C(=O)[C@H]([C@H](C)O)NC1=O (some centres not stated) |  |  | 0.06 | 2 | 0.25 | > 400 | 70 | 0.125 | Concentration (Fungi [6]): 4 µg/mL |
| CCCCCCCCOc1ccc(C(=O)N[C@H]2C[C@@H](O)[C@@H](O)NC(=O)[C@@H]3[C@@H](O)[C@@H](C)CN3C(=O)[C@H]([C@@H](C)O)NC(=O)[C@H]([C@H](O)[C@@H](O)c3ccc(O)cc3)NC(=O)[C@@H]3C[C@@H](O)CN3C(=O)[C@H]([C@@H](C)O)NC2=O)cc1 [CILOFUNGIN] ({Benzoyl(4-octyloxy)}-[Orn(4R-OH,5R-OH)]T[Hyp][hTyr(3S-OH,4S-OH)]T[Pro(3S-OH,4S-Me)]; lactam 1-C) | > 2.5 | 3 |  |  |  | > 400 | 1000 |  | Concentration (Candida parapsilosis): 16 µg/mL; Concentration (Candida tropicalis): 0.25 µg/mL; Concentration (Candida albicans [7]): 0.5 µg/mL; Concentration (Candida albicans [8]): 0.5 µg/mL |
| CCC(C)CC(C)CCCCCCCCC(=O)N[C@H]1C[C@@H](O)[C@@H](O)NC(=O)[C@@H]2[C@@H](O)CCN2C(=O)[C@H]([C@@H](O)CC(N)=O)NC(=O)[C@H]([C@H](O)[C@@H](O)c2ccc(OC(=O)NCCC(=O)O)cc2)NC(=O)[C@@H]2C[C@@H](O)CN2C(=O)[C@H]([C@@H](C)O)NC1=O (some centres not stated) | > 0.6 | > 6 |  |  |  |  |  |  |  |
| CCC(C)CC(C)CCCCCCCCC(=O)N[C@H]1C[C@@H](O)[C@@H](O)NC(=O)[C@@H]2[C@@H](O)CCN2C(=O)[C@H]([C@@H](O)CC(N)=O)NC(=O)[C@H]([C@H](O)[C@@H](O)c2ccc(OC(=O)N(C)CC(=O)O)cc2)NC(=O)[C@@H]2C[C@@H](O)CN2C(=O)[C@H]([C@@H](C)O)NC1=O (some centres not stated) | > 0.6 | > 6 |  |  |  |  |  |  |  |
| CCC(C)CC(C)CCCCCCCCC(=O)N[C@H]1C[C@@H](O)[C@@H](O)NC(=O)[C@@H]2[C@@H](O)CCN2C(=O)[C@H]([C@@H](O)CC(N)=O)NC(=O)[C@H]([C@H](O)[C@@H](O)c2ccc(OC(=O)CCN)cc2)NC(=O)[C@@H]2C[C@@H](O)CN2C(=O)[C@H]([C@@H](C)O)NC1=O.Cl (some centres not stated) | 0.15 | 6 |  |  |  |  |  |  |  |
| CCC(C)CC(C)CCCCCCCCC(=O)N[C@H]1C[C@@H](O)[C@@H](O)NC(=O)[C@@H]2[C@@H](O)CCN2C(=O)[C@H]([C@@H](O)CC(N)=O)NC(=O)[C@H]([C@H](O)[C@@H](O)c2ccc(OC(=O)NCCN(C)C)cc2)NC(=O)[C@@H]2C[C@@H](O)CN2C(=O)[C@H]([C@@H](C)O)NC1=O.O=C(O)C(F)(F)F (some centres not stated) | 0.6 | 6 |  |  |  |  |  |  |  |
| CCC(C)CC(C)CCCCCCCCC(=O)N[C@H]1C[C@@H](O)[C@@H](O)NC(=O)[C@@H]2[C@@H](O)CCN2C(=O)[C@H]([C@@H](O)CC(N)=O)NC(=O)[C@H]([C@H](O)[C@@H](O)c2ccc(OC(=O)N(C)CC(=O)O)cc2)NC(=O)[C@@H]2C[C@@H](O)CN2C(=O)[C@H]([C@H](C)O)NC1=O (some centres not stated) |  |  | 1 | 8 | 2 | 25 | > 1000 | 2 |  |
